According to the array DNA melting data of Ke et al. (doi:10.1101/2024.01.08.574731):

Key:
[1] = melting temperature; fluorescence melt of hairpins on a sequencing array, two-state fit, raised by 9.35 °C to match UV melts; conditions: sodium 0.088 M
Method in brief: (§1)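 Hairpins were imaged by Cy3 fluorescence on a sequenced MiSeq flow cell with annealed Cy3 and quencher oligos, in 50 mM Na-HEPES pH 8.0, 25 mM NaCl, in 2.5 °C steps up to 60 °C. Bootstrapped two-state fits of normalised signals gave melting temperature and folding enthalpy. Four replicates were combined by inverse variance, and fitted temperatures were raised by 9.35 °C to match UV melts.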

[2] = folding enthalpy; higher = less favourable; fluorescence melt of hairpins on a sequencing array, two-state fit; conditions: sodium 0.088 M
Method in brief: as §1

GCCTCGCGAAAGCCAAGC ((.(.((....)).).))
Tm [1]: 28.4 °C | folding enthalpy [2]: -6.14 kcal/mol

GCCTCGCGAAAGCGAAGC ((.((((....)))).))
Tm [1]: 56.5 °C | folding enthalpy [2]: -18.7 kcal/mol

GCCTCGCGAAAGCTAGGC ((((.((....)).))))
Tm [1]: 65.2 °C | folding enthalpy [2]: -33 kcal/mol

GCCTCGCGAAAGCTCGGC (((..((....))..)))
Tm [1]: 46.4 °C | folding enthalpy [2]: -26.6 kcal/mol

GCCTCGCGAAAGCTGGGC (((..((....))..)))
Tm [1]: 55.4 °C | folding enthalpy [2]: -22.2 kcal/mol

GCCTCGGCGAAAGCCGGC (((..(((....))))))
Tm [1]: 54.4 °C | folding enthalpy [2]: -4.13 kcal/mol

GCCTCGGGAAACCAAGGC ((((.((....)).))))
Tm [1]: 47.6 °C | folding enthalpy [2]: -34.9 kcal/mol

GCCTCGGGAAACCGAAGC ((.((((....)))).))
Tm [1]: 44.6 °C | folding enthalpy [2]: -23.9 kcal/mol

GCCTGAACGAAAGTTGGC (((..(((....))))))
Tm [1]: 45.5 °C | folding enthalpy [2]: -23.2 kcal/mol

GCCTGAGGAAACTCGGGC (((.(((....))).)))
Tm [1]: 57.4 °C | folding enthalpy [2]: -40.8 kcal/mol

GCCTGCGAAAGCACCGGC ((((((....)))..)))
Tm [1]: 46.6 °C | folding enthalpy [2]: -18.5 kcal/mol

GCCTGCGAAAGCACGGC ((((((....))).)))
Tm [1]: 63.2 °C | folding enthalpy [2]: -29.7 kcal/mol

GCCTGCGAAAGCATCGGC ((((((....)))..)))
Tm [1]: 47.2 °C | folding enthalpy [2]: -19.1 kcal/mol

GCCTGGCGAAAGCAGGGC (((..((....))..)))
Tm [1]: 65.6 °C | folding enthalpy [2]: -26.7 kcal/mol

GCCTGGCGAAAGCCCGGC (((.(((....))).)))
Tm [1]: 59.4 °C | folding enthalpy [2]: -35.3 kcal/mol

GCCTGGCGAAAGCCCTGC ((..(((....)))..))
Tm [1]: 32.6 °C | folding enthalpy [2]: -12.2 kcal/mol

GCCTGGCGAAAGCCGCGC ((..(((....)))..))
Tm [1]: 52.3 °C | folding enthalpy [2]: -16.8 kcal/mol

GCCTGGCGAAAGCCTAGC ((..(((....)))..))
Tm [1]: 41 °C | folding enthalpy [2]: -12.8 kcal/mol

GCCTGGCGAAAGCGCGGC (((..((....))..)))
Tm [1]: 57.1 °C | folding enthalpy [2]: -19 kcal/mol

GCCTGGCGAAAGCTTGGC (((..((....))..)))
Tm [1]: 59.4 °C | folding enthalpy [2]: -26.5 kcal/mol

GCCTGGGGAAACCTGGGC (((..((....))..)))
Tm [1]: 50.3 °C | folding enthalpy [2]: -32.3 kcal/mol

GCCTGGGGAAACTCAGGC (((((.(....).)))))
Tm [1]: 58.4 °C | folding enthalpy [2]: -36 kcal/mol

GCCTGTACGAAAGTAGGC (((..(((....))))))
Tm [1]: 48.9 °C | folding enthalpy [2]: -29.1 kcal/mol

GCCTGTGGAAACACGGGC (((.(((....))).)))
Tm [1]: 61.9 °C | folding enthalpy [2]: -41 kcal/mol

GCCTTAACGAAAGTTGGC (((..(((....))))))
Tm [1]: 43.7 °C | folding enthalpy [2]: -26.5 kcal/mol

GCCTTACCGAAAGGTGGC (((..(((....))))))
Tm [1]: 48.8 °C | folding enthalpy [2]: -23.6 kcal/mol

GCCTTATCGAAAGATGGC (((..(((....))))))
Tm [1]: 42.6 °C | folding enthalpy [2]: -28.7 kcal/mol

GCCTTCCCGAAAGGGGGC (((..(((....))))))
Tm [1]: 47.7 °C | folding enthalpy [2]: -17.2 kcal/mol

GCCTTCGAAAGAAAGGGC ((((((....)))..)))
Tm [1]: 43.1 °C | folding enthalpy [2]: -29.4 kcal/mol

GCCTTCGAAAGAAATGGC ((((((....)))..)))
Tm [1]: 38.5 °C | folding enthalpy [2]: -24.6 kcal/mol

GCCTTCGAAAGAACCGGC ((((((....)))..)))
Tm [1]: 33.9 °C | folding enthalpy [2]: -19.4 kcal/mol

GCCTTCGAAAGAATAGGC ((((((....)))..)))
Tm [1]: 44.8 °C | folding enthalpy [2]: -28.8 kcal/mol

GCCTTCGGAAACGAAAGC ((.((((....)))).))
Tm [1]: 40.4 °C | folding enthalpy [2]: -22 kcal/mol

GCCTTCGGAAACGGAGGC ((((.((....)).))))
Tm [1]: 58.6 °C | folding enthalpy [2]: -40.4 kcal/mol

GCCTTGCGAAAGCAGGC (((.(((....))))))
Tm [1]: 66.7 °C | folding enthalpy [2]: -24 kcal/mol

GCCTTGCGAAAGCCACGC ((.(.((....)).).))
Tm [1]: 46.8 °C | folding enthalpy [2]: -7.87 kcal/mol

GCCTTGCGAAAGCGACGC ((.(.((....)).).))
Tm [1]: 48.2 °C | folding enthalpy [2]: -10.5 kcal/mol

GCCTTGCGAAAGCTCGGC (((..((....))..)))
Tm [1]: 53.1 °C | folding enthalpy [2]: -21.9 kcal/mol

GCCTTGCGAAAGCTGGGC (((..((....))..)))
Tm [1]: 62.6 °C | folding enthalpy [2]: -25.9 kcal/mol

GCCTTTGAAAAAAGGC ((((((....))))))
Tm [1]: 59.2 °C | folding enthalpy [2]: -32.6 kcal/mol

GCCTTTGGAAACAGAGGC ((((.((....)).))))
Tm [1]: 48.2 °C | folding enthalpy [2]: -31.1 kcal/mol

GCGAAACTTCGC ((((....))))
Tm [1]: 51.1 °C | folding enthalpy [2]: -19.9 kcal/mol

GCGAAAGCTCGC ((((....))))
Tm [1]: 56.8 °C | folding enthalpy [2]: -11 kcal/mol

GCGAAATCGAAAGATCGC (((..(((....))))))
Tm [1]: 47.5 °C | folding enthalpy [2]: -28.1 kcal/mol

GCGAAATCTCGC ((((....))))
Tm [1]: 45.2 °C | folding enthalpy [2]: -20.3 kcal/mol

GCGAAATTCGC ((((...))))
Tm [1]: 43.1 °C | folding enthalpy [2]: -18.2 kcal/mol

GCGAACCCTCGC ((((....))))
Tm [1]: 47 °C | folding enthalpy [2]: -23.2 kcal/mol
